{"source": "paper PMC5589077", "about": "(ACS chemical neuroscience, 2015)", "key": {"nAChRs": {"biological_target": "nAChRs", "details": "cited from earlier work; for Ki: read-out: Ki for inhibition of [3H]epibatidine binding to nAChRs"}, "α6β2*-nAChR in α5KO": {"biological_target": "α6β2*-nAChR in α5KO (Mus musculus, UniProt Q9ERK7+Q9R0W9)", "sequence (Q9R0W9 26-494)": "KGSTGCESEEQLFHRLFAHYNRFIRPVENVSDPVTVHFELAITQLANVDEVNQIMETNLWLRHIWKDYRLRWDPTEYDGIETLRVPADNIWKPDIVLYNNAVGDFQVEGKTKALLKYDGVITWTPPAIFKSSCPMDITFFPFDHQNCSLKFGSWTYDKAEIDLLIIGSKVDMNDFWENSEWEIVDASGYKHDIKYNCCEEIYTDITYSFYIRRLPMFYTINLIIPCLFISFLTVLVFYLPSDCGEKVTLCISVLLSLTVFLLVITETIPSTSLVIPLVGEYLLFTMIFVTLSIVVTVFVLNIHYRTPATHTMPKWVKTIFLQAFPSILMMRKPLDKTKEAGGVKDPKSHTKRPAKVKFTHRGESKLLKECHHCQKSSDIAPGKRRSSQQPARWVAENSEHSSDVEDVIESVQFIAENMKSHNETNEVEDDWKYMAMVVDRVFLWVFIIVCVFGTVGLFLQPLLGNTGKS", "sequence (Q9ERK7 26-501)": "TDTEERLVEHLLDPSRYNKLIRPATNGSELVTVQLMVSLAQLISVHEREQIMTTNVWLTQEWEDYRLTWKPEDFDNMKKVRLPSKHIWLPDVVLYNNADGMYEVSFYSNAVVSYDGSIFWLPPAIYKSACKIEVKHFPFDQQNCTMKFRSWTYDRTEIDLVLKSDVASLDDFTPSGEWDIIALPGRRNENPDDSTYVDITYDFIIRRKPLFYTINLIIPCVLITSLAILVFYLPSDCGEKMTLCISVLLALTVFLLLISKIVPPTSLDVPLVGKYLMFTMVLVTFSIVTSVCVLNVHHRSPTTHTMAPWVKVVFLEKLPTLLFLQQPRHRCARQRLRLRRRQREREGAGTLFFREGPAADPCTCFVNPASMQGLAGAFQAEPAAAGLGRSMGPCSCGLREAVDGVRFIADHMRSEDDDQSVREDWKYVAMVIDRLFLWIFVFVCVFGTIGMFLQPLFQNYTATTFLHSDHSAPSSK", "type": "cell-based"}, "α6β2*-nAChR [1]": {"biological_target": "T1, α6β2*-nAChR (Mus musculus, UniProt Q9ERK7+Q9R0W9)", "T1 sequence (Q9ERK7 26-501)": "as above", "T1 sequence (Q9R0W9 26-494)": "as the sequence (Q9R0W9 26-494) above", "details": "read-out: binding Ki, α6β2; [125I]epibatidine; striatum and olfactory tubercle membranes from α4KO mice"}, "[2]": {"assay": "62 receptor/enzyme screen", "type": "binding", "details": "10 μM", "how_it_was_run": "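Profiling in a 62-target radioligand and enzyme panel. Test compound was run at 100 nM and 10 000 nM, in duplicate. The work was done by a contractor to the NIDA Addiction Treatment Discovery Program.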"}, "DAD1": {"biological_target": "DAD1 (Homo sapiens, UniProt P21728)", "assay": "off-target radioligand binding assay", "details": "10 μM"}, "mouse [3]": {"tested_on": "mouse", "details": "cited from earlier work"}, "mouse [4]": {"tested_on": "mouse", "details": "cited from earlier work", "remark": "listed apart in the source"}, "5HT2C": {"biological_target": "5HT2C (Homo sapiens, UniProt P28335)", "assay": "off-target radioligand binding assay", "details": "10 μM"}, "DAD2": {"biological_target": "DAD2 (Homo sapiens, UniProt P14416)", "sequence (P14416 whole entry)": "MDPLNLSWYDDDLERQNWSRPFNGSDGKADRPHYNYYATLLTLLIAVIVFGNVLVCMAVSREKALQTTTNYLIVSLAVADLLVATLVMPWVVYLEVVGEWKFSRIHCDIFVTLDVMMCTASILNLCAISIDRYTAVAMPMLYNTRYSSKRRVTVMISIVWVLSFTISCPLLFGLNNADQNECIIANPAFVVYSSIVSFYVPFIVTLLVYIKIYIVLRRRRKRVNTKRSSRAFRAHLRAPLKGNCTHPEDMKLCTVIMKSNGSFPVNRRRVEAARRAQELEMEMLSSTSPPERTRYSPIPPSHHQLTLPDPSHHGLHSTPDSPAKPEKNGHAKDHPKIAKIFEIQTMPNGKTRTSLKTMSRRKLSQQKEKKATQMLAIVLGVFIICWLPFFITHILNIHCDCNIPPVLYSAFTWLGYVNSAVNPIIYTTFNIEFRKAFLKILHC", "assay": "off-target radioligand binding assay", "details": "10 μM"}, "α6β2*-nAChR [5]": {"biological_target": "T1, α6β2*-nAChR", "type": "cell-based"}, "ICR mice [6]": {"tested_on": "ICR mice", "assay": "blockade of nicotine-induced CPP", "type": "in vivo, mouse", "details": "pretreatment 1 mg/kg, 15 min before nicotine 0.5 mg/kg s.c.", "how_it_was_run": "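Male ICR mice, 8–10 weeks old, n = 8 per group, in an unbiased three-chamber CPP. Day 1: 5 min habituation, then a 15 min baseline, with the paired side randomised. Days 2–4: two 20 min sessions daily, ≥5 h apart, nicotine 0.5 mg/kg s.c. (saline, free base) versus saline. Test compound or vehicle s.c. 15 min before nicotine. Day 5 retest.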"}, "mouse [7]": {"tested_on": "mouse", "details": "cited from earlier work", "remark": "listed apart in the source"}, "α4β2*-nAChR in α5KO": {"biological_target": "α4β2*-nAChR in α5KO (Mus musculus, UniProt O70174+Q9ERK7)", "sequence (O70174 31-629)": "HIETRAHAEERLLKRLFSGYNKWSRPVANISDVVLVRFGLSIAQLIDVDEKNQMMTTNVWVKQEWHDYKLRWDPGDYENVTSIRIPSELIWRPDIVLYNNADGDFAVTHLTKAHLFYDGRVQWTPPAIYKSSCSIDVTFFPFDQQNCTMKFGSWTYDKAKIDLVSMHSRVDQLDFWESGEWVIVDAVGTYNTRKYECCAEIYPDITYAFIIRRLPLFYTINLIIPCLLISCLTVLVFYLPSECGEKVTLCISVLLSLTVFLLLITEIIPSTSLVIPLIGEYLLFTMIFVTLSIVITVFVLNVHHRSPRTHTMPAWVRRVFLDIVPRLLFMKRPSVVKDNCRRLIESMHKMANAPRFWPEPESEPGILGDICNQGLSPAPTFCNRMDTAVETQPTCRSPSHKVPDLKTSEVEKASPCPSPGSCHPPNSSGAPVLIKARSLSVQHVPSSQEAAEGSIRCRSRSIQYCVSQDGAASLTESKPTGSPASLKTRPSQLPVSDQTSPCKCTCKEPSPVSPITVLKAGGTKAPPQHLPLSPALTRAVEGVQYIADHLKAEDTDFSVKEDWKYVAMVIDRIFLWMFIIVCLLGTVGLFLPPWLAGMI", "sequence (Q9ERK7 26-501)": "as the sequence (Q9ERK7 26-501) above", "type": "cell-based"}, "DAT": {"biological_target": "DAT (Homo sapiens, UniProt Q01959)", "sequence (Q01959 whole entry, species assumed)": "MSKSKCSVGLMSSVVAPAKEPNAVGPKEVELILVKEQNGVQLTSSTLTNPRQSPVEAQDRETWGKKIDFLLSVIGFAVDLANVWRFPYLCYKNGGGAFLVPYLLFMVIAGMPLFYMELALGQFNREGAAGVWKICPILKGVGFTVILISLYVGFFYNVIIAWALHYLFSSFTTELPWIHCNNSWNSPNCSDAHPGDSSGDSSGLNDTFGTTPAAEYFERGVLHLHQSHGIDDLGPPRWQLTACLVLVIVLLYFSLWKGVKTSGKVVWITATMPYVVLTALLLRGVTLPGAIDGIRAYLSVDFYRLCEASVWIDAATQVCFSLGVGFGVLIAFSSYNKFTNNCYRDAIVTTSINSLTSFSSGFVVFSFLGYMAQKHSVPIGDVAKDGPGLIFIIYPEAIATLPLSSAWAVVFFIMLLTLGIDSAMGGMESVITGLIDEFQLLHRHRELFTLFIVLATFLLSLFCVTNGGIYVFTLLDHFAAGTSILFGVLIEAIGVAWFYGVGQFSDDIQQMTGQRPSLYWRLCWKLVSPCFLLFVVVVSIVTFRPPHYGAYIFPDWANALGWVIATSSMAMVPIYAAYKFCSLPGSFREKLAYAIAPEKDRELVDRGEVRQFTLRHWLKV", "assay": "off-target radioligand binding assay", "details": "10 μM"}, "DAD3": {"biological_target": "DAD3 (Homo sapiens, UniProt P35462)", "assay": "off-target radioligand binding assay", "details": "10 μM"}, "SERT": {"biological_target": "SERT (Homo sapiens, UniProt P31645)", "assay": "off-target radioligand binding assay", "details": "10 μM"}, "α4β2*-nAChR": {"tested_on": "α4β2*-nAChR", "sequence (Q9ERK7 26-501)": "as the sequence (Q9ERK7 26-501) above", "sequence (O70174 31-629, further chain)": "as the sequence (O70174 31-629) above", "type": "cell-based, mouse"}, "μ opioid receptor": {"biological_target": "μ opioid receptor (Homo sapiens, UniProt P35372)", "assay": "off-target radioligand binding assay", "details": "10 μM"}, "rat α7-nAChR": {"biological_target": "rat α7-nAChR (Rattus norvegicus, UniProt Q05941)", "sequence (Q05941 23-502)": "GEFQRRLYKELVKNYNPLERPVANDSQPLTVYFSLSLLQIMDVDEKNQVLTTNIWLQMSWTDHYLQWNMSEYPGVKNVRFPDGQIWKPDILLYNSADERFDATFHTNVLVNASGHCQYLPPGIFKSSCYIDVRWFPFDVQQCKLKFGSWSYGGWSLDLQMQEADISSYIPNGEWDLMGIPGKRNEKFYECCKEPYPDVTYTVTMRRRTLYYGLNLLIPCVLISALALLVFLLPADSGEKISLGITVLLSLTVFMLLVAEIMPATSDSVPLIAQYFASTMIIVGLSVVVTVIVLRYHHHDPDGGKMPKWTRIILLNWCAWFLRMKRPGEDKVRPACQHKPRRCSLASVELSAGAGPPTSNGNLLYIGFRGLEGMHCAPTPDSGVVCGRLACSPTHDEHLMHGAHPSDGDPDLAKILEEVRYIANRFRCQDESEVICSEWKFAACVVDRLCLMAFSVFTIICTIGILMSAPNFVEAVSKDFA", "type": "cell-based"}, "mouse [8]": {"tested_on": "mouse", "details": "cited from earlier work", "remark": "listed apart in the source"}, "NET": {"biological_target": "NET (Homo sapiens, UniProt P23975)", "assay": "off-target radioligand binding assay", "details": "10 μM", "how_it_was_run": "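Inhibition of specific [125I]RTI-55 binding to the norepinephrine transporter, with test compound at 10 μM. The screen was run by a NIDA drug-discovery program contractor.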"}, "rat α3β4-nAChR": {"biological_target": "rat α3β4-nAChR (Rattus norvegicus, UniProt P04757+P12392)", "sequence (P12392 21-495)": "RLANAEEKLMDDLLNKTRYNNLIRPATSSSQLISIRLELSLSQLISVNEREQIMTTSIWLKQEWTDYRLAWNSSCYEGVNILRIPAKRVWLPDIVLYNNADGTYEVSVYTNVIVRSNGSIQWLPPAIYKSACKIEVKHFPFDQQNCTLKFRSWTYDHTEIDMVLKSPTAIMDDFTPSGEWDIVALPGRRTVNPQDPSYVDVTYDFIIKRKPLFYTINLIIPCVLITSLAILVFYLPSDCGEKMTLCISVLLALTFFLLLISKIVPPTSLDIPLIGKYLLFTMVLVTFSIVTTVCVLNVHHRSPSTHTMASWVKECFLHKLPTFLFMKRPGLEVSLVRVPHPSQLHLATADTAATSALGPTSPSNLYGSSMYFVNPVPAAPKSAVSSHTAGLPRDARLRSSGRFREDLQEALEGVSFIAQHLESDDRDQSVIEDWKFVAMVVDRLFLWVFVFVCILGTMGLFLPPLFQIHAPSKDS", "sequence (P04757 26-499)": "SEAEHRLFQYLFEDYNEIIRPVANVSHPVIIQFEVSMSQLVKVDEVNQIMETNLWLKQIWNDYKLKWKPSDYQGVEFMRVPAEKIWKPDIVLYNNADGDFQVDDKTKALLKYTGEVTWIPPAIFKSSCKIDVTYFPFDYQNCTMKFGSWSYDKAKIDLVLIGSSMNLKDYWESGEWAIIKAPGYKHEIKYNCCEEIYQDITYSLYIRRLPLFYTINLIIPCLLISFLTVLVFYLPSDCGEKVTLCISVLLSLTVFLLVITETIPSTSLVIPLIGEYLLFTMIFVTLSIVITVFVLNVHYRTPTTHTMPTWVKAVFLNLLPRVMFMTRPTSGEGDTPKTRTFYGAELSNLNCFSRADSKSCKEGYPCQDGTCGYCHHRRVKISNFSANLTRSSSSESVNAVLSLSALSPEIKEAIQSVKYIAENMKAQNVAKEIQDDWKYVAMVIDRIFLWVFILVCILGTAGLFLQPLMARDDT", "type": "cell-based"}, "5HT2A": {"biological_target": "5HT2A (Homo sapiens, UniProt P28223)", "assay": "off-target radioligand binding assay", "details": "10 μM"}, "5HT1A": {"biological_target": "5HT1A (Homo sapiens, UniProt P08908)", "assay": "off-target radioligand binding assay", "details": "10 μM"}, "rat α4β2-nAChR": {"biological_target": "rat α4β2-nAChR (Rattus norvegicus, UniProt P09483+P12390)", "sequence (P12390 25-500)": "as the sequence (Q9ERK7 26-501) above, with T350A, M371V, Q379R, A383T, L387P, M391V, I449V, S468P counted along it", "sequence (P09483 31-630)": "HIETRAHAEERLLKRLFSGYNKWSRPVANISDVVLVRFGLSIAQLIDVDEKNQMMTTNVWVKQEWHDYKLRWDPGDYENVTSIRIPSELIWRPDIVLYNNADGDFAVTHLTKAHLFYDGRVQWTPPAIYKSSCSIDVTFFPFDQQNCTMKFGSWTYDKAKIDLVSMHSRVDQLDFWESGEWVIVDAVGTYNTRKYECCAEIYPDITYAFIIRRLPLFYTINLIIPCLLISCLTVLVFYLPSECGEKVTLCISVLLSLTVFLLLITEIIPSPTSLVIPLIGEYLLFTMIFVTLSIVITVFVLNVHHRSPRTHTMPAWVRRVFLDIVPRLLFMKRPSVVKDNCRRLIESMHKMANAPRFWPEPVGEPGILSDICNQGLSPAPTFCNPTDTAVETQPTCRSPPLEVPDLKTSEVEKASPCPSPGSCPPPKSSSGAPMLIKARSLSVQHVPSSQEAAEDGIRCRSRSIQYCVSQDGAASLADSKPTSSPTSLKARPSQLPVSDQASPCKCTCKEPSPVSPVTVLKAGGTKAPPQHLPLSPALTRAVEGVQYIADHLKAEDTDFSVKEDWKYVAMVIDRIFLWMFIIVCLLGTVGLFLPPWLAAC", "type": "cell-based"}, "ICR mice [9]": {"tested_on": "ICR mice", "assay": "conditioned place preference", "type": "in vivo, mouse", "details": "3 mg/kg s.c., 15 min before conditioning", "how_it_was_run": "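Test compound given s.c. 15 min before conditioning, in an unbiased three-chamber CPP. Male ICR mice, 8–10 weeks old, n = 8 per group. Baseline day 1: 5 min habituation, 15 min test. Then 3 days of twice-daily 20 min sessions, ≥5 h apart; test on day 5. Score: drug-paired-side time after minus before conditioning; mean ± SEM, p < 0.05 versus vehicle.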"}, "δ opioid receptor": {"biological_target": "δ opioid receptor (Homo sapiens, UniProt P41143)", "assay": "off-target radioligand binding assay", "details": "10 μM"}, "DAD4": {"biological_target": "DAD4 (Homo sapiens, UniProt P21917)", "assay": "off-target radioligand binding assay", "details": "10 μM"}, "κ opioid receptor": {"biological_target": "κ opioid receptor (Homo sapiens, UniProt P41145)", "assay": "off-target radioligand binding assay", "details": "10 μM"}, "α4β2-nAChR": {"tested_on": "α4β2-nAChR", "details": "cited from earlier work"}, "α6β2*- and α4β2*-nAChRs": {"tested_on": "α6β2*- and α4β2*-nAChRs", "details": "via activation of α6β2*- and α4β2*-nAChRs; cited from earlier work"}, "[10]": {"details": "10 μM (+) PHT or 100 μM (−) PHT compared to 10 μM nic response"}, "[11]": {"details": "percentage of the Emax for acetylcholine"}}, "note": "Several values for one entry are separate records, joined by “and”; a condition that tells them apart may be missing. Equal entries are not always repeated."}
{"compound": "Pyrido[3,4]homotropane [PHT]", "values": [{"measurement": "Ki", "setting": "nAChRs", "result": 0.0062, "unit": "µM"}]}
{"compound": "Pyrido[3,4]homotropane [(+)-PHT]", "values": [{"measurement": "max (% nic) dopamine release, α6β2 in α5KO", "setting": "α6β2*-nAChR in α5KO; [10]", "result": 125, "unit": "%"}, {"measurement": "EC50", "setting": "α6β2*-nAChR in α5KO; read-out: EC50 dopamine release, α6β2 in α5KO, α5KO mice", "result": 0.2, "unit": "µM"}, {"measurement": "Ki", "setting": "α6β2*-nAChR [1]", "result": 0.028, "unit": "µM"}, {"measurement": "activity at off site targets in 62 receptor/enzyme screen (NovaScreen)", "setting": "[2]", "result": "inactive"}, {"measurement": "activity in radioligand binding assay, DAD1", "setting": "DAD1", "result": "inactive"}, {"measurement": "activity in hypothermia test", "setting": "mouse [3]", "result": "weak activity"}, {"measurement": "antinociceptive (agonist) activity in hot-plate test", "setting": "mouse [4]", "result": "no antinociceptive activity"}, {"measurement": "activity in radioligand binding assay, 5HT2C", "setting": "5HT2C", "result": "inactive"}, {"measurement": "activity in radioligand binding assay, DAD2", "setting": "DAD2", "result": "inactive"}, {"measurement": "max (% nic) dopamine release, sens α6β2", "setting": "α6β2*-nAChR [5]; [10]", "result": 94, "unit": "%"}, {"measurement": "potency relative to (−)-PHT at the α6β2*-nAChR (DA release EC50)", "setting": "α6β2*-nAChR [5]; wild type mice", "result": 30, "unit": "fold"}, {"measurement": "preference scores in comparison to nicotine alone", "setting": "ICR mice [6]", "result": "significantly reduced"}, {"measurement": "activity in locomotor-activity test", "setting": "mouse [7]", "result": "weak activity"}, {"measurement": "max (% nic) dopamine release, α4β2 in α5KO*", "setting": "α4β2*-nAChR in α5KO; [10]", "result": 13, "unit": "%"}, {"measurement": "EC50", "setting": "α4β2*-nAChR in α5KO; read-out: EC50 dopamine release, α4β2 in α5KO*, α5KO mice", "result": 2, "unit": "µM"}, {"measurement": "activity in radioligand binding assay, DAT", "setting": "DAT", "result": "inactive"}, {"measurement": "activity in radioligand binding assay, DAD3", "setting": "DAD3", "result": "inactive"}, {"measurement": "activity in radioligand binding assay, SERT", "setting": "SERT", "result": "inactive"}, {"measurement": "affinity relative to (−)-PHT for inhibition of [3H]epibatidine binding", "setting": "nAChRs", "result": 266, "unit": "times"}, {"measurement": "Ki", "setting": "nAChRs", "result": 0.00129, "unit": "µM"}, {"measurement": "max (% nic) dopamine release, res α4β2", "setting": "α4β2*-nAChR; [10]", "result": 33, "unit": "%"}, {"measurement": "potency relative to (−)-PHT at the α4β2*-nAChR (DA release EC50)", "setting": "α4β2*-nAChR; wild type mice", "result": 10, "unit": "fold"}, {"measurement": "activity in radioligand binding assay, μ opioid receptor", "setting": "μ opioid receptor", "result": "inactive"}, {"measurement": "antagonism (% of EC50 ACh remaining) α7", "setting": "rat α7-nAChR; 100 μM compound, ACh 300 μM", "result": "87± 1", "unit": "%"}, {"measurement": "IC50", "setting": "rat α7-nAChR; read-out: antagonism, IC50 α7, vs EC50 ACh 300 μM", "result": "720 ± 290", "unit": "µM"}, {"measurement": "activity in tail-flick test given intrathecally", "setting": "mouse [8]; intrathecally 10 μg/mouse", "result": "no antinociceptive activity"}, {"measurement": "antinociceptive (agonist) activity in tail-flick test", "setting": "mouse [8]; mouse", "result": "no antinociceptive activity"}, {"measurement": "inhibition of specific [125I]RTI-55 binding to the NET", "setting": "NET", "result": 61, "unit": "%"}, {"measurement": "antagonism (% of EC50 ACh remaining) α3β4", "setting": "rat α3β4-nAChR; 100 μM compound, ACh 200 μM", "result": "93 ± 3", "unit": "%"}, {"measurement": "agonist activity α3β4 Emax (% ACh)", "setting": "rat α3β4-nAChR; [11]", "result": "8.4 % ACh and 8.4 ± 0.5 % ACh"}, {"measurement": "EC50", "setting": "rat α3β4-nAChR; read-out: agonist activity α3β4 EC50, concentration–response curve", "result": "50 ± 6", "unit": "µM"}, {"measurement": "IC50", "setting": "rat α3β4-nAChR; read-out: antagonism, IC50 α3β4, vs EC50 ACh 200 μM", "result": "242 ± 13", "unit": "µM"}, {"measurement": "activity in radioligand binding assay, 5HT2A", "setting": "5HT2A", "result": "inactive"}, {"measurement": "activity in radioligand binding assay, 5HT1A", "setting": "5HT1A", "result": "inactive"}, {"measurement": "agonist potency at α4β2-nAChR compared to α3β4-nAChR (EC50 comparison)", "setting": "rat α4β2-nAChR", "result": 12, "unit": "fold"}, {"measurement": "antagonist selectivity for α4β2- relative to α3β4-nAChR (IC50 comparison)", "setting": "rat α4β2-nAChR", "result": 15, "unit": "fold"}, {"measurement": "antagonist selectivity for α4β2- relative to α7-nAChR (IC50 comparison)", "setting": "rat α4β2-nAChR", "result": 45, "unit": "fold"}, {"measurement": "antagonism (% of EC50 ACh remaining) α4β2", "setting": "rat α4β2-nAChR; 100 μM compound, ACh 70 μM", "result": "17 ± 3", "unit": "%"}, {"measurement": "agonist activity α4β2 Emax (% ACh)", "setting": "rat α4β2-nAChR; [11]", "result": "4.6 % ACh and 4.6 ± 0.4 % ACh"}, {"measurement": "EC50", "setting": "rat α4β2-nAChR; read-out: agonist activity α4β2 EC50, concentration–response curve", "result": "4 ± 1", "unit": "µM"}, {"measurement": "IC50", "setting": "rat α4β2-nAChR; read-out: antagonism, IC50 α4β2, vs EC50 ACh 70 μM", "result": "16 ± 3", "unit": "µM"}, {"measurement": "CPP scores", "setting": "ICR mice [9]", "result": "significantly increased"}, {"measurement": "activity in radioligand binding assay, δ opioid receptor", "setting": "δ opioid receptor", "result": "inactive"}, {"measurement": "activity in radioligand binding assay, DAD4", "setting": "DAD4", "result": "inactive"}, {"measurement": "activity in radioligand binding assay, κ opioid receptor", "setting": "κ opioid receptor", "result": "inactive"}, {"measurement": "EC50", "setting": "α4β2-nAChR; read-out: EC50 at α4β2-nAChR", "result": 5.5, "unit": "µM"}, {"measurement": "intrinsic activity at α4β2-nAChR", "setting": "α4β2-nAChR; versus full agonist acetylcholine (1 mM)", "result": 17, "unit": "%"}]}
{"compound": "Cc1ncccc1OC[C@@H]1CCCN1", "note": "[ABT-089, 2-Methyl-3-[(2S)-pyrrolidin-2-yl]methoxypyridine]", "values": [{"measurement": "effect on in vitro striatal DA release", "setting": "α6β2*- and α4β2*-nAChRs", "result": "increases in vitro striatal DA release"}]}
